Test results reported in ChEMBL document CHEMBL5376028, “Discovery of dual-action phenolic 4-arylidene-isoquinolinones with antioxidant and α-glucosidase inhibition activities” (RSC Med Chem, 2024).
Calls of active or inactive are those of the source. No cut-off for these calls is given here.

What was measured:
[1] = Antioxidant activity assessed as DPPH radical scavenging activity at 100 uM incubated for 30 mins in dark by absorbance based analysis relative to control; type: functional
In short: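 The compound in DMSO was mixed with DPPH in EtOH (final 100 μM). It was incubated 30 min at 37 °C with stirring in the dark, and absorbance was read at 515 nm. Scavenging % = (C − E) × 100/C against the DPPH control.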

Brain [2] = test: Antioxidant activity in Wistar rat brain homogenate assessed as inhibition of FeSO4-induced lipid peroxidation by measuring TBARS scavenging activity at 100 uM preincubated with compound for 30 mins followed by FeSO4 addition and measured after 1 hrs by absorbance based microplate reader relative to control; type: functional, tissue-based; parameters: scale not given: the % may be the effect or the level left; conditions: time 90.0 min
In short: (§1)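 Whole brains of adult male Wistar rats (200–250 g) were homogenized 1/10 in PBS pH 7.4 and spun at 800 rcf. The supernatant was adjusted to 2.666 mg protein/mL and preincubated with EDTA and compound in DMSO for 30 min at 37 °C. FeSO₄ (final 10 μM) was added for 1 h at 37 °C. TBA/TCA reagent was added, then heating at 80 °C, and A540 was read against a TMP standard curve. Inhibition % was calculated versus the DMSO control; α-tocopherol served as the standard. IC₅₀ came from linear regression, mean ± SEM of three experiments.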

Brain [3] = test: Antioxidant activity in Wistar rat brain homogenate assessed as inhibition of FeSO4-induced lipid peroxidation preincubated with compound for 30 mins followed by FeSO4 addition and measured after 1 hrs by TBARS assay; type: functional, tissue-based; in short: as §1
Alpha-glucosidase = Alpha-glucosidase (Saccharomyces cerevisiae S288c, UniProt P53341+P38158+P07265); test: Inhibition of Saccharomyces cerevisiae alpha-glucosidase using p-nitrophenyl-alpha-D-glucopyranoside as substrate pre-incubated for 10 mins followed by substrate addition and measured after 15 mins by absorbance based analysis; type: protein assay
[4] = biological target: T1, Alpha-glucosidase (Saccharomyces cerevisiae S288c) (UniProt P53341+P38158+P07265); test: Mixed type inhibition of Saccharomyces cerevisiae alpha-glucosidase using p-nitrophenyl-alpha-D-glucopyranoside as substrate at 1 to 2 times of IC50 pre-incubated for 10 mins followed by substrate addition and measured after 15 mins by Lineweaver-Burk plot analysis; type: protein assay; conditions: time 25.0 min
In short: (§2)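 The same α-glucosidase protocol was used, with enzyme and inhibitor preincubated 10 min. Reactions were started with PNPG varied from 1 to 23.1 mM at 37 °C, quenched with […] and read at 405 nm. […] Mode was assigned from Lineweaver–Burk plots.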

Mus musculus [5] = test: Anti-hyperglycemic activity in CDI mouse assessed as decrease in blood glucose level at 50 mg/kg preadministered with compound for 30 mins followed by sucrose administration and measured after 30 mins by oral sucrose tolerance test relative to control; type: functional; parameters: scale not given: the % may be the effect or the level left
In short: (§3)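 Sucrose 3 g kg⁻¹ given orally 30 min later. Caudal vein blood glucose measured by glucometer at 0, 0.5, 1, 1.5, 2 and 3 h; % variation of glycemia calculated relative to the 0 h level.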

Mus musculus [6] = test: Anti-hyperglycemic activity in CDI mouse assessed as blood glucose concentration at 50 mg/kg preadministered with compound for 30 mins followed by sucrose administration and measured after 3 hrs by oral sucrose tolerance test relative to control; type: functional; conditions: time 3.5 hrs; in short: as §3
Mus musculus [7] = test: Anti-hyperglycemic activity in CDI mouse assessed as reduction in blood glucose level at 100 mg/kg preadministered with compound for 30 mins followed by sucrose administration and measured upto 3 hrs by oral sucrose tolerance test relative to control; type: functional; parameters: scale not given: the % may be the effect or the level left; conditions: time < 3.5 hrs; in short: as §3
[8] = biological target: T1, Alpha-glucosidase (Saccharomyces cerevisiae S288c); test: Mixed type inhibition of Saccharomyces cerevisiae alpha-glucosidase using p-nitrophenyl-alpha-D-glucopyranoside as substrate at 0.5 to 1 times of IC50 pre-incubated for 10 mins followed by substrate addition and measured after 15 mins by Lineweaver-Burk plot analysis; type: protein assay; conditions: time 25.0 min; in short: as §2
Mus musculus [9] = test: Anti-hyperglycemic activity in CDI mouse assessed as reduction in blood glucose level preadministered with compound for 30 mins followed by sucrose administration and measured upto 3 hrs by oral sucrose tolerance test; type: functional, organism-based; conditions: dose 50-100 mg/kg, time <= 3.5 hrs; in short: as §3
[10] = Toxicity in CDI mouse; conditions: in vivo
COS-7 = test: Cytotoxicity against African green monkey COS-7 cells at 50 uM; type: toxicity, cell-based; conditions: chlorocebus aethiops, cos-7, 50 µM
Mus musculus [11] = test: Anti-hyperglycemic activity in CDI mouse assessed as reduction in blood glucose level at 50 mg/kg measured for 7 hrs by oral glucose tolerance test; type: functional, organism-based
Mus musculus [12] = test: Anti-hyperglycemic activity in CDI mouse assessed as reduction in glucose AUC at 50 mg/kg measured for 7 hrs by oral glucose tolerance test; type: functional, organism-based
[13] = biological target: T1, Alpha-glucosidase (Saccharomyces cerevisiae S288c); test: Non-competitive inhibition of Saccharomyces cerevisiae alpha-glucosidase using p-nitrophenyl-alpha-D-glucopyranoside as substrate at 1 to 2 times of IC50 pre-incubated for 10 mins followed by substrate addition and measured after 15 mins by Lineweaver-Burk plot analysis; type: protein assay; conditions: time 25.0 min; in short: as §2
[14] = Antioxidant activity assessed as hydroxyl radical scavenging activity by measuring fluorescence intensity at 3 uM by Electron Paramagnetic Resonance based spectrophotometric analysis (reference value: 610 a.u.); type: functional
In short: (§4)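 Hydroxyl radicals generated by Fenton reaction: FeSO₄·7H₂O 20 μM (in acid water, pH 2.5) plus H₂O₂ 200 μM, with DMPO 6000 μM spin trap in PBS pH 7.4. Compound added in acetone at final 106, 60, 10.66 or 3.3 μM. The DMPO–OH quartet was recorded by EPR as the first derivative in a quartz flat cell, at 9.44 GHz, 8 mW microwave power, 0.1 mT modulation width. Intensity was taken as peak height of the second signal.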

[15] = Antioxidant activity assessed as hydroxyl radical scavenging activity by measuring fluorescence intensity at 10 uM by Electron Paramagnetic Resonance based spectrophotometric analysis (reference value: 610 a.u.); type: functional; in short: as §4
[16] = Antioxidant activity assessed as hydroxyl radical scavenging activity by measuring fluorescence intensity at 60 uM by Electron Paramagnetic Resonance based spectrophotometric analysis (reference value: 610 a.u.); type: functional; in short: as §4
[17] = Antioxidant activity assessed as hydroxyl radical scavenging activity by measuring fluorescence intensity at 106 uM by Electron Paramagnetic Resonance based spectrophotometric analysis (reference value: 610 a.u.); type: functional; in short: as §4
[18] = Antioxidant activity assessed as hydroxyl radical scavenging activity by Electron Paramagnetic Resonance based spectrophotometric analysis; type: functional; conditions: dose 3-106 µM
In short: (§5)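 Hydroxyl radicals came from a Fenton reaction: FeSO₄·7H₂O 20 μM (acid water, pH 2.5) plus H₂O₂ 200 μM, with DMPO 6000 μM spin trap in PBS pH 7.4. The compound in acetone was tested at final 106, 60, 10.66 and 3.3 μM. The DMPO–OH quartet was recorded by EPR (9.44 GHz, 8 mW, 0.1 mT modulation, 120 s sweep), and intensity was taken from the second-peak height.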

[19] = Antioxidant activity assessed as reduction in hydroxyl concentration at 10 uM by Electron Paramagnetic Resonance based spectrophotometric analysis relative to control; type: functional; parameters: scale not given: the % may be the effect or the level left; in short: as §5
[20] = Antioxidant activity assessed as inhibition of hydroxyl radical at 106 uM by Electron Paramagnetic Resonance based spectrophotometric analysis relative to control; type: functional; in short: as §5
[21] = Rattus norvegicus, Wistar, Brain

Compound	Activity [1] [%]	Activity (Brain [2]) [%]	IC50 (Brain [3]; [21]) [µM]	IC50 (Alpha-glucosidase) [µM]	also measured
COc1cc(/C=C2/C(=O)N(c3ccc(C(C)C)cc3)C(C(=O)NC(C)(C)C)c3ccccc32)cc(OC)c1O (stereo not given)	37.6	96.8	2.4	> 100	
O=c1c(O)c(-c2ccc(O)c(O)c2)oc2cc(O)cc(O)c12	97.9	95.7			
COc1cc(/C=C2/C(=O)N(c3ccc(C)cc3)C(C(=O)NC3CCCCC3)c3ccccc32)cc(OC)c1O (stereo not given)	37.5	96.5	3.5	44.4	
COc1cc(/C=C2/C(=O)N(c3ccc(O)cc3)C(C(=O)NC3CCCCC3)c3ccccc32)cc(OC)c1O (stereo not given)	33.1	98	9.8	> 100	
COc1cc(/C=C2/C(=O)N(Cc3ccccc3)C(C(=O)NC3CCCCC3)c3ccccc32)ccc1O (stereo not given)	77.1	93.1		50.1	
COc1cc(/C=C2/C(=O)N(c3ccc(C(C)C)cc3)C(C(=O)NC3CCCCC3)c3ccccc32)ccc1O (stereo not given)	68	95.7	17.2	14.8	inhibition [4]: Active; Activity (Mus musculus [5]; time 60 min, 1 h): 17%
CC(C)c1ccc(N2C(=O)/C(=C/c3ccccc3)c3ccccc3C2C(=O)NC(C)(C)C)cc1 (stereo not given)	0	6.1		50.6	
COc1ccc2c(c1)/C(=C\c1ccc(O)c(OC)c1)C(=O)N(c1ccc(C(C)C)cc1)C2C(=O)NC(C)(C)C (stereo not given)	69.2	95.4	11.3	31.5	
COc1cc(/C=C2/C(=O)N(c3ccccc3)C(C(=O)NC3CCCCC3)c3ccccc32)ccc1O (stereo not given)	66.8	95.5	19.2	50.5	
COc1cc(/C=C2/C(=O)N(c3ccc(C)cc3)C(C(=O)NC3CCCCC3)c3ccccc32)ccc1O (stereo not given)	72.7	70.7		30.2	Activity (Mus musculus [5]; time 60.0 min): Active; Activity (Mus musculus [6]): 20%; Activity (Mus musculus [7]): 41%; inhibition [8]: Active; Activity (Mus musculus [9]): Dose-Dependent Effect; Activity [10]: Non-Toxic; Activity (COS-7): Non-Toxic; Activity (Mus musculus [11]): inactive; Activity (Mus musculus [12]): inactive
COc1cc(/C=C2/C(=O)N(c3ccc(F)cc3)C(C(=O)NC3CCCCC3)c3ccccc32)ccc1O (stereo not given)	67.3	90.5		52.5	
COc1cc(/C=C2/C(=O)N(c3ccc(C(C)C)cc3)C(C(=O)NC(C)(C)C)c3ccccc32)ccc1O (stereo not given)	67.3	92.4		68	
VITAMIN E [listing 1 of 2 here]	87.4	79.1			
COc1cc(/C=C2/C(=O)N(c3ccc(C(F)(F)F)cc3)C(C(=O)NC3CCCCC3)c3ccccc32)cc(OC)c1O (stereo not given)	89.9	99.4	1.6	> 100	Activity (Mus musculus [5]; time 60.0 min): Active
COc1cc(/C=C2/C(=O)N(c3ccc(C(F)(F)F)cc3)C(C(=O)NC3CCCCC3)c3ccccc32)ccc1O (stereo not given)	65.9	64.3		13.7	inhibition [13]: Active; Activity (Mus musculus [5]; time 60 min, 1 h): 26%; Activity [10]: Non-Toxic; Activity (COS-7): Non-Toxic; Activity (Mus musculus [11]): inactive; Activity (Mus musculus [12]): inactive
COc1cc(/C=C2/C(=O)N(c3ccc(F)cc3)C(C(=O)NC3CCCCC3)c3ccccc32)cc(OC)c1O (stereo not given)	36.1	96.8	2.9	57.2	
COc1cc(/C=C2/C(=O)N(Cc3ccccc3)C(C(=O)NC3CCCCC3)c3ccccc32)cc(OC)c1O (stereo not given)	36.2	96.8	2.2	61.3	
COc1cc(/C=C2/C(=O)N(c3ccc(C(C)C)cc3)C(C(=O)NC3CCCCC3)c3ccccc32)cc(OC)c1O (stereo not given)	35.4	97.7	1.4	33.1	Flu intensity [14]: 464 a.u.; Flu intensity [15]: 412 a.u.; Flu intensity [16]: 256 a.u.; Flu intensity [17]: 150 a.u.; Activity [18]: Dose-Dependent Effect; Activity [19]: 25%; inhibition [20]: 76%; Activity (Mus musculus [5]; time 60.0 min): Active; Activity (Mus musculus [6]): 29%; Activity (Mus musculus [7]): 54%; Activity (Mus musculus [9]): Dose-Dependent Effect
COc1cc(/C=C2/C(=O)N(c3ccc(O)cc3)C(C(=O)NC3CCCCC3)c3ccccc32)ccc1O (stereo not given)	72.2	96.4	22.7	92.8	
COc1cc(/C=C2/C(=O)N(c3ccccc3)C(C(=O)NC3CCCCC3)c3ccccc32)cc(OC)c1O (stereo not given)	40.6	97.8	4.8	60.1	
VITAMIN E [listing 2 of 2 here]					IC50 (Brain [3]): 6.8 µM
